Source: ChEMBL document CHEMBL3792316, “2-Phenylbenzofuran derivatives as butyrylcholinesterase inhibitors: Synthesis, biological activity and molecular modeling” (Bioorg Med Chem Lett, 2016)
Active and inactive are the calls of the source. No cut-off for these calls is given here.

Key:
[1] = Antioxidant activity assessed as ABTS free radical scavenging activity at 100 uM after 1 min by spectrophotometry
[2] = molecular target: Cholinesterase (Equus caballus) (UniProt P81908); assay: Inhibition of equine BChE at 100 uM using S-butyrylthiocholine chloride as substrate by Ellman's method
Sequence of Cholinesterase (Equus caballus) (P81908 whole entry): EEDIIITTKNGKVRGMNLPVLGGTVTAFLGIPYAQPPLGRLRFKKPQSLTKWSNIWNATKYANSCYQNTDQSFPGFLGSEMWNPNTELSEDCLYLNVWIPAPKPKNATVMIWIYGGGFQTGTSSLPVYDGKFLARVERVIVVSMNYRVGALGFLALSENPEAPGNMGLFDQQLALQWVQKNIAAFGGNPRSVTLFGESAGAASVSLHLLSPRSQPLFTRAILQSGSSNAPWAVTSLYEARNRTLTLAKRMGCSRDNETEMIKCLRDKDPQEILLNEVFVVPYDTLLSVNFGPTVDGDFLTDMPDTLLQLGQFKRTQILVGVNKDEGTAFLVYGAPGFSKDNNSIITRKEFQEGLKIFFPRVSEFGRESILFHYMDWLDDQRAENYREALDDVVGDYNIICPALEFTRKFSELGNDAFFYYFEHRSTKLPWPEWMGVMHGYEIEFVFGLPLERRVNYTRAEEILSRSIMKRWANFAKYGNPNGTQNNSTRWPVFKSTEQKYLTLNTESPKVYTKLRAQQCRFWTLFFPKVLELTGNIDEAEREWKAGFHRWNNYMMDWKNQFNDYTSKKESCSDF

Cholinesterase [3] = molecular target: T1, Cholinesterase (Equus caballus, UniProt P81908); assay: Inhibition of equine BChE using S-butyrylthiocholine chloride as substrate by Ellman's method
T1 sequence (P81908 whole entry): as above
Method in brief: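 IC50 values are the mean ± SD of three independent experiments.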

[4] = Antioxidant activity assessed as ABTS free radical scavenging activity after 1 min by spectrophotometry
Cholinesterase [5] = molecular target: T1, Cholinesterase; assay: Mixed-type inhibition of equine BChE using S-butyrylthiocholine chloride as substrate assessed as enzyme-substrate complex by Lineweaver-Burk reciprocal plot method
Cholinesterase [6] = molecular target: T1, Cholinesterase; assay: Mixed-type inhibition of equine BChE using S-butyrylthiocholine chloride as substrate assessed as free enzyme by Lineweaver-Burk reciprocal plot method
[7] = Cytotoxicity against mouse NSC-34 cells assessed as cell viability after 48 hrs by MTS assay; type: cell-based; details: nsc-34, 48 h
[8] = molecular target: Acetylcholinesterase (Electrophorus electricus) (UniProt O42275); assay: Inhibition of electric eel AChE at 100 uM using acetylthiocholine iodide as substrate by Ellman's method
Sequence of Acetylcholinesterase (Electrophorus electricus) (O42275 24-633 limits assumed): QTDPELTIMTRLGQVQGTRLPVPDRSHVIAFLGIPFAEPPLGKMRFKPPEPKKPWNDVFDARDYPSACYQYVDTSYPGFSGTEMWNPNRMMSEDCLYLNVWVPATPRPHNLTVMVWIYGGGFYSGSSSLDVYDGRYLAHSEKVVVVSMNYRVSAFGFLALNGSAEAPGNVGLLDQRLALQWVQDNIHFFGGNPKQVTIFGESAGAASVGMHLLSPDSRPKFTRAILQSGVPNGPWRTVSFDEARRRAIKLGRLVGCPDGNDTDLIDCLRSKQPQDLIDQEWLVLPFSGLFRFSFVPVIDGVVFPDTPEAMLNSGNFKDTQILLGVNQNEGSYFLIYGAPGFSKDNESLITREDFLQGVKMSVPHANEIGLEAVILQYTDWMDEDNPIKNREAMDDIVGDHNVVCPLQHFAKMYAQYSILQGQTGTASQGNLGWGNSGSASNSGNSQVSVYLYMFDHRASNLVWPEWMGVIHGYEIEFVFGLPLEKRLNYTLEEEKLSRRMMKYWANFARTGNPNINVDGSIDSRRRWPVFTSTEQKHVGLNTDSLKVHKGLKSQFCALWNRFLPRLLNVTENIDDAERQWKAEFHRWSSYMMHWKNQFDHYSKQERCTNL

SMILES	INH [1]	inhibition [2]	IC50 (Cholinesterase [3])	IC50 ([4]; ABTS free radical)	Ki (Cholinesterase [5])	Ki (Cholinesterase [6])	Activity [7]	IC50 [4]	inhibition [8]
Oc1ccc(-c2cc3cccc(Br)c3o2)cc1	53%	54%	82.5 µM	93.6 µM	–	–	–	–	–
Oc1ccc(-c2cc3cccc(Cl)c3o2)cc1	62.4%	77%	30.3 µM	–	87.4 µM	5 µM	Non-toxic	67.6 µM	–
COc1ccc(-c2cc3ccccc3o2)cc1	–	inactive	> 100 µM	–	–	–	–	–	inactive
Oc1ccc(-c2cc3cc(Br)ccc3o2)cc1	15%	16.6%	> 100 µM	–	–	–	–	–	–
Oc1ccc(-c2cc3cc(Cl)ccc3o2)cc1	15%	15%	> 100 µM	–	–	–	–	–	–
Brc1cccc2cc(-c3ccccc3)oc12	–	12%	> 100 µM	–	–	–	–	–	4%
Cc1cccc2cc(-c3ccc(O)cc3)oc12	72%	58%	77 µM	53.5 µM	–	–	–	–	–
Oc1ccc(-c2cc3ccccc3o2)cc1	24%	inactive	> 100 µM	–	–	–	–	–	inactive
COc1ccc(-c2cc3cccc(Cl)c3o2)cc1	–	5%	> 100 µM	–	–	–	–	–	–
c1ccc(-c2cc3ccccc3o2)cc1	–	6%	> 100 µM	–	–	–	–	–	inactive
Cc1ccc2oc(-c3ccc(O)cc3)cc2c1	31%	19%	> 100 µM	–	–	–	–	–	4.8%
Cc1c(C)c2c(c(C)c1O)CCC(C)(C(=O)O)O2 (stereo unspecified) [TROLOX]	–	–	–	13 µM	–	–	–	–	–
